ChEMBL document CHEMBL1143779, “Antiviral 2,5-disubstituted imidazo[4,5-c]pyridines: from anti-pestivirus to anti-hepatitis C virus activity” (Bioorg Med Chem Lett, 2007)
Active and inactive are the calls of the source. No cut-off for these calls is given here.

Experiments:
[1] = tested on: Hepatitis C virus; assay: Antiviral activity against HCV in Huh 5-2 cells assessed as […]; format: functional, organism-based, Hepacivirus hominis
How it was run: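 Huh 5-2 cells were seeded at 5×10³/well in complete DMEM with G418. After 24 h at 37 °C (5% CO₂), the medium was replaced with threefold serial compound dilutions in DMEM without G418 and incubated for 4 days. Values are means of 4–6 independent experiments.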

[2] = Cytotoxicity against Huh 5-2 cells; format: cell-based; details: human
How it was run: (§1)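 MDBK or Huh 5-2 cells seeded at 5 · 10³ cells/well in MEM-FCS; serial compound dilutions added 24 h later. Read-out OD490 nm, expressed as OD treated/OD untreated control.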

[3] = (§2) Selectivity index, ratio of CC50 for MDBK cells to EC50 for BVDV; format: functional
[4] = Cytotoxicity against MDBK cells; format: cell-based, Bos taurus; details: cattle; how it was run: as §1
[5] = Selectivity index, ratio of CC50 for Huh 5-2 cells to EC50 for HCV; format: functional
[6] = tested on: Bovine viral diarrhea virus 1; assay: Antiviral activity against BVDV in MDBK cells assessed as reduction of virus-induced cytopathic effect; format: functional, organism-based; details: Bovine viral diarrhea virus isolates and strains
[7] = tested on: MDBK; assay: as §2; format: functional

In the case of `CCc1nc2ccn(Cc3ccc(Br)cc3)cc-2n1`, the EC50 [1] is reported as over 92 µM, the CC50 [2] is reported as 92 µM and the “Ratio CC50/EC50” value [3] is reported as over 87. For the same compound, the CC50 [4] was over 33 µM, the Activity [5] was “inactive” and the EC50 [6] was 0.38 µM.
In the case of `Cc1ccccc1-c1nc2ccn(Cc3ccc(Br)cc3)cc-2n1`, the EC50 [1] is reported as 24 µM, the CC50 [2] is reported as 21 µM and the “Ratio CC50/EC50” value [3] is reported as over 541. The CC50 [4] was over 33 µM, the Activity [5] was “inactive” and the EC50 [6] was 0.061 µM.
With `Brc1ccc(Cn2ccc3nc(-c4cccc5ccccc45)nc-3c2)cc1` the EC50 [1] was 9.7 µM, the CC50 [2] was 12 µM and the “Ratio CC50/EC50” value [3] was 77. For the same compound, the CC50 [4] was 23 µM, the Activity [5] was “inactive” and the EC50 [6] was 0.3 µM.
For `Fc1cccc(-c2nc3ccn(Cc4ccc(Br)cc4)cc-3n2)c1`, the EC50 [1] was over 44 µM, the CC50 [2] was 44 µM and the “Ratio CC50/EC50” value [3] was over 825. For the same compound, the CC50 [4] was over 33 µM, the Activity [5] was “inactive” and the EC50 [6] was 0.04 µM.
For `CN(C)c1cccc(-c2nc3ccn(Cc4ccc(Br)cc4)cc-3n2)c1`, the EC50 [1] was over 79 µM, the CC50 [2] was 79 µM and the “Ratio CC50/EC50” value [3] was 171. For the same compound, the CC50 [4] was 24 µM, the Activity [5] was “inactive” and the EC50 [6] was 0.14 µM.
In the case of `COc1cccc(-c2nc3ccn(Cc4ccc(Br)cc4)cc-3n2)c1`, the EC50 [1] is reported as 18 µM, the CC50 [2] is reported as 28 µM and the “Ratio CC50/EC50” value [3] is reported as over 660. For the same compound, the CC50 [4] was over 33 µM, the “Ratio CC50/EC50” value [5] was 2 and the EC50 [6] was 0.05 µM.
For `Fc1ccc(-c2nc3ccn(Cc4ccc(Br)cc4)cc-3n2)cc1`, the EC50 [1] was 31 µM, the CC50 [2] was 37 µM and the “Ratio CC50/EC50” value [3] was over 194. The CC50 [4] was over 33 µM, the Activity [5] was “inactive” and the EC50 [6] was 0.17 µM.
In the case of `Clc1ccccc1-c1nc2ccn(Cc3ccc(Br)cc3)cc-2n1`, the EC50 [1] is reported as 25 µM, the CC50 [2] is reported as 43 µM and the “Ratio CC50/EC50” value [3] is reported as over 100. For the same compound, the CC50 [4] was over 33 µM, the “Ratio CC50/EC50” value [5] was 2 and the EC50 [6] was 0.33 µM.
In the case of `Brc1ccc(Cn2ccc3nc(-c4cccs4)nc-3c2)cc1`, the EC50 [1] is reported as over 35 µM, the CC50 [2] is reported as 35 µM and the “Ratio CC50/EC50” value [3] is reported as over 825. The CC50 [4] was over 33 µM, the Activity [5] was “inactive” and the EC50 [6] was 0.04 µM.
In the case of `Brc1ccc(Cn2ccc3nc(CCc4ccccc4)nc-3c2)cc1`, the EC50 [1] is reported as 2.5 µM, the CC50 [2] is reported as 7.6 µM and the Activity [7] is reported as “inactive”. For the same compound, the CC50 [4] was 16 µM, the “Ratio CC50/EC50” value [5] was 3 and the EC50 [6] was over 16 µM.
In the case of `Fc1ccccc1-c1nc2ccn(Cc3ccc(Cl)cc3)cc-2n1`, the EC50 [1] is reported as 44 µM, the CC50 [2] is reported as 68 µM and the “Ratio CC50/EC50” value [3] is reported as over 300. The CC50 [4] was over 33 µM, the “Ratio CC50/EC50” value [5] was 1.5 and the EC50 [6] was 0.11 µM.
With `FC(F)(F)c1cccc(-c2nc3ccn(Cc4ccc(Br)cc4)cc-3n2)c1` the EC50 [1] was 23 µM, the CC50 [2] was over 116 µM and the “Ratio CC50/EC50” value [3] was over 72. For the same compound, the CC50 [4] was over 33 µM, the “Ratio CC50/EC50” value [5] was over 5 and the EC50 [6] was 0.5 µM.
For `Brc1ccc(Cn2ccc3nc(CCCc4ccccc4)nc-3c2)cc1`, the EC50 [1] was 7.4 µM, the CC50 [2] was 12 µM and the “Ratio CC50/EC50” value [3] was 8. For the same compound, the CC50 [4] was 22 µM, the “Ratio CC50/EC50” value [5] was 2 and the EC50 [6] was 3 µM.
For `Clc1ccc(-c2nc3ccn(Cc4ccc(Br)cc4)cc-3n2)cc1`, the EC50 [1] was 13 µM, the CC50 [2] was 17 µM and the “Ratio CC50/EC50” value [3] was over 47. The CC50 [4] was over 33 µM, the Activity [5] was “inactive” and the EC50 [6] was 0.7 µM.
With `Brc1ccc(Cn2ccc3nc(CSc4ccccc4)nc-3c2)cc1` the EC50 [1] was 4.9 µM, the CC50 [2] was 9.7 µM and the Activity [7] was “inactive”. The CC50 [4] was 25 µM, the “Ratio CC50/EC50” value [5] was 2 and the EC50 [6] was over 25 µM.
In the case of `Brc1ccc(Cn2ccc3nc(CCCCc4ccccc4)nc-3c2)cc1`, the EC50 [1] is reported as over 2.2 µM, the CC50 [2] is reported as 2.2 µM and the Activity [7] is reported as “inactive”. For the same compound, the CC50 [4] was 5 µM, the Activity [5] was “inactive” and the EC50 [6] was over 5 µM.
With `Cc1ccc(-c2nc3ccn(Cc4ccc(Br)cc4)cc-3n2)cc1` the EC50 [1] was 8.2 µM, the CC50 [2] was 13 µM and the “Ratio CC50/EC50” value [3] was 53. The CC50 [4] was 21 µM, the “Ratio CC50/EC50” value [5] was 2 and the EC50 [6] was 0.4 µM.
In the case of `Brc1ccc(Cn2ccc3nc(-c4cccc(Br)c4)nc-3c2)cc1`, the EC50 [1] is reported as over 113 µM, the CC50 [2] is reported as over 113 µM and the “Ratio CC50/EC50” value [3] is reported as over 300. For the same compound, the CC50 [4] was over 33 µM, the Activity [5] was “inactive” and the EC50 [6] was 0.11 µM.
For `Brc1ccc(Cn2ccc3nc(-c4ccccc4)nc-3c2)cc1`, the EC50 [1] was over 38 µM, the CC50 [2] was 38 µM and the Activity [5] was “inactive”.
For `Brc1ccc(Cn2ccc3nc(-c4cc(Br)cc(Br)c4)nc-3c2)cc1`, the EC50 [1] was over 96 µM, the CC50 [2] was over 96 µM and the Activity [7] was “inactive”. The CC50 [4] was over 33 µM, the Activity [5] was “inactive” and the EC50 [6] was over 33 µM.
In the case of `Brc1ccc(Cn2ccc3nc(-c4ccccn4)nc-3c2)cc1`, the EC50 [1] is reported as 0.35 µM, the CC50 [2] is reported as 5.2 µM and the “Ratio CC50/EC50” value [3] is reported as 96. The CC50 [4] was 10 µM, the “Ratio CC50/EC50” value [5] was 15 and the EC50 [6] was 0.1 µM.
In the case of `Cc1cccc(-c2nc3ccn(Cc4ccc(Br)cc4)cc-3n2)c1`, the EC50 [1] is reported as over 11 µM, the CC50 [2] is reported as 11 µM and the “Ratio CC50/EC50” value [3] is reported as 372. The CC50 [4] was 23 µM, the Activity [5] was “inactive” and the EC50 [6] was 0.06 µM.
In the case of `Brc1ccc(Cn2ccc3nc(-c4cccc(I)c4)nc-3c2)cc1`, the EC50 [1] is reported as 5.7 µM, the CC50 [2] is reported as 12 µM and the “Ratio CC50/EC50” value [3] is reported as over 83. The CC50 [4] was over 33 µM, the “Ratio CC50/EC50” value [5] was 2 and the EC50 [6] was 0.07 µM.
With `Brc1ccc(Cn2ccc3nc(-c4ccc(Br)s4)nc-3c2)cc1` the EC50 [1] was over 18 µM, the CC50 [2] was 18 µM and the “Ratio CC50/EC50” value [3] was over 55. For the same compound, the CC50 [4] was over 33 µM, the Activity [5] was “inactive” and the EC50 [6] was 0.6 µM.
For `Clc1cccc(-c2nc3ccn(Cc4ccc(Br)cc4)cc-3n2)c1`, the EC50 [1] was 83 µM, the CC50 [2] was over 125 µM and the “Ratio CC50/EC50” value [3] was over 220. For the same compound, the CC50 [4] was over 33 µM, the “Ratio CC50/EC50” value [5] was over 2 and the EC50 [6] was 0.15 µM.
In the case of `Brc1ccc(Cn2ccc3nc(-c4ccccc4Br)nc-3c2)cc1`, the EC50 [1] is reported as 21 µM, the CC50 [2] is reported as 36 µM and the “Ratio CC50/EC50” value [3] is reported as over 66. For the same compound, the CC50 [4] was over 33 µM, the “Ratio CC50/EC50” value [5] was 2 and the EC50 [6] was 0.5 µM.
For `Brc1ccc(Cn2ccc3nc(Cc4ccccc4)nc-3c2)cc1`, the EC50 [1] was 79 µM, the CC50 [2] was over 132 µM and the Activity [7] was “inactive”. For the same compound, the CC50 [4] was over 33 µM, the “Ratio CC50/EC50” value [5] was over 2 and the EC50 [6] was over 33 µM.
For `Brc1ccc(Cn2ccc3nc(-c4ccncc4)nc-3c2)cc1`, the EC50 [1] was 14 µM, the CC50 [2] was 38 µM and the “Ratio CC50/EC50” value [3] was over 70. For the same compound, the CC50 [4] was over 33 µM, the “Ratio CC50/EC50” value [5] was 3 and the EC50 [6] was 0.47 µM.
In the case of `Brc1ccc(Cn2ccc3nc(-c4ccc5ccccc5c4)nc-3c2)cc1`, the EC50 [1] is reported as 5.7 µM, the CC50 [2] is reported as 9.7 µM and the “Ratio CC50/EC50” value [3] is reported as 259. For the same compound, the CC50 [4] was 7 µM, the “Ratio CC50/EC50” value [5] was 2 and the EC50 [6] was 0.03 µM.
In the case of `Brc1ccc(Cn2ccc3nc(/C=C/c4ccccc4)nc-3c2)cc1`, the EC50 [1] is reported as 1.7 µM, the CC50 [2] is reported as 2.5 µM and the “Ratio CC50/EC50” value [3] is reported as 88. The CC50 [4] was 14 µM, the “Ratio CC50/EC50” value [5] was over 2 and the EC50 [6] was 0.16 µM.
In the case of `Fc1ccccc1-c1nc2ccn(Cc3ccc(I)cc3)cc-2n1`, the EC50 [1] is reported as 0.79 µM, the CC50 [2] is reported as 58 µM and the “Ratio CC50/EC50” value [3] is reported as over 478. The CC50 [4] was over 33 µM, the “Ratio CC50/EC50” value [5] was 74 and the EC50 [6] was 0.07 µM.
In the case of `Brc1ccc(Cn2ccc3nc(-c4cccnc4)nc-3c2)cc1`, the EC50 [1] is reported as 109 µM, the CC50 [2] is reported as 126 µM and the “Ratio CC50/EC50” value [3] is reported as over 206. For the same compound, the CC50 [4] was over 33 µM, the Activity [5] was “inactive” and the EC50 [6] was 0.16 µM.
Compound `Brc1ccc(Cn2ccc3nc(COc4ccccc4)nc-3c2)cc1` has an EC50 [1] of 25 µM, a CC50 [2] of 35 µM and a CC50 [4] of over 33 µM. The “Ratio CC50/EC50” value [5] was 1.5 and the EC50 [6] was over 8 µM.
